Many of the other results were omitted from the sample, so hits are more common in it than they were.
HUVEC inhibit: human endothelial cell proliferation inhibition; HUVEC proliferation, CellTiter-Glo luminescence, 72 h; stronger effect = lower value; actives 1.1% (n = 86,000); viability, % at 10 µM (by protocol);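 active = viability at or below 30%; inactive = viability above 30%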;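 also: 100% = median luminescence of DMSO-only cell control wells on each plate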
HCT116 bCat-KO: beta-catenin-lacking colon tumor cell growth suppression. actives 1.5% (n = 140,000). AID 818. HCT116 beta-catenin knockout viability, CellTiter-Glo, 60 h; stronger effect = lower value. viability, % at 10 µM;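 active = viability at or under a set limit, the compound median less 4 SD, cut at about 6% in these data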;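 also: 0% = Hyamine 1622 control at 20 µM and 100% = untreated cell control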
H69AR inhibit: growth inhibitors of human H69AR lung tumor cells | H69AR lung tumor viability, ATP luminescence, 72 h; stronger effect = lower value | viability, % at 10 µM | actives 6% (n = 85,000);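 active = viability at or below 40%; inactive = viability above 40%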;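 also: multidrug resistant small cell line overexpressing MRP-1 efflux transporter; 100% = mean luminescence of untreated control wells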
Fibroblast inh: blocks proliferation of human lung fibroblasts; LL 47 human lung fibroblast viability, ATP luminescence; stronger effect = lower value; viability, % at 10 µM; actives 1.1% (n = 85,000); AID 719;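 active = viability at or below 50% in the single dose screen; inactive = viability above 50%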;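 also: compound exposure lasted 72 h before the ATP readout; 100% = median luminescence of untreated cell-only wells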
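material = human LL 47 lung fibroblast cells | dosing = compounds added from tenfold dosing solution, 0.1% DMSO final | timing = overnight cell rest, 72 h compound treatment at 37 °C | measured by = CellTiter-Glo luminescence measuring cellular ATP | evaluation = % viability versus median cells-only luminescence | control set = cell-only wells, no compound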
HCT116 PTEN-null: growth suppressors of cells with PTEN tumor suppressor deletion; AID 827; HCT116 PTEN-null viability, CellTiter-Glo, 60 h; stronger effect = lower value; actives 1.2% (n = 140,000); viability, % at 10 µM;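 active = viability at or below a set limit, 4 SD under the median of all tested compounds, cut at about 3.7% in these data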;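 also: PTEN knockout HCT116 line with beta catenin targeted HCT116 as companion control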
* marks the source's active call; other numbers are inactive results; x = not tested or not shown.

SMILES | HUVEC inhibit | HCT116 bCat-KO | H69AR inhibit | Fibroblast inh | HCT116 PTEN-null
Cc1ccc(Nc2nc(N)nc(CN3CCC(C)CC3)n2)c(C)c1 | 86 | 93 | 33* | 94 | 86
CCOC(=O)CN1C(=O)C(=O)c2cccc(C)c21 | 108 | 81 | 33* | 102 | 74
Cc1ccc(C(=O)NCC(=O)NCC(=O)OCC(=O)c2ccc(Br)cc2)cc1 | x | 100 | x | x | 98
COc1ccc(-c2cnnc(N/N=C/c3c(C)nn(-c4ccccc4)c3Cl)n2)cc1 | x | 4.7* | x | x | 2.9*
CC(C)c1nc(SCC(=O)Nc2ccc3c(c2)OCCO3)c2c(=O)n(C)c(=O)n(C)c2n1 | 75 | 76 | 31* | 106 | 81
COc1ccc(OC)c(/C=C/C(=O)N2C(=O)c3cccc(N)c3C2=O)c1 | x | 62 | x | x | 76
Cn1c(SCC(=O)Nc2ccc3nc(SCC(=O)N4CCCC4)sc3c2)nnc1-c1ccc(N)cc1 | x | 96 | x | x | 96
CCOC(=O)c1c(C)oc2c(CC(=O)c3ccccc3)c(Cl)c(O)c(O)c12 | x | 56 | x | x | 63
O=C(OCC#CCSc1nnc(-c2ccccc2)o1)c1cccs1 | 87 | 90 | 87 | 97 | 81
COc1ccc(CCNC(N)=S)cc1OC | x | 95 | x | x | 89
Cc1ccc(C(C(=O)NC2CCCCC2)N2CCN(C(=O)c3ccco3)CC2)cc1 (stereo not drawn) | 83 | 85 | 89 | 94 | 93
CN(C)c1ccc(O)c2c1CC1CC3[C@@H](N(C)C)C(=O)C(C(N)=O)=C(O)[C@]3(O)C(=O)C1=C2O (stereo partly drawn) | 93 | 71 | 35* | 84 | 66
Cc1nc2c(C)cccc2cc1C(=O)N/N=C/c1cccnc1 | x | 82 | x | x | 81
COc1cccc(/C(O)=C/c2nc3ccc(C(=O)NCCc4cccc(C)c4)cc3[nH]c2=O)c1 | x | 8 | x | x | 4
Cc1nnc2sc(-c3cc4ccccc4o3)nn12 | 99 | x | 91 | 108 | x
COc1cc2nc(C3CC3)n(NC(=O)c3ccc(F)cc3)c(=O)c2cc1OC | 110 | 93 | 79 | 94 | 106
Cc1ccc(C)c(OCC(=O)Nc2ccc3c(c2)OCO3)c1C | 88 | 70 | 21* | 95 | 71
O=C1CN(c2nc(-c3ccccc3)c3cc(Cl)ccc3n2)c2ccccc2N1 | x | 51 | x | x | 49
CC(C)(C)CC(C)(C)NCC(O)COc1c(F)cc(Br)cc1F (stereo not drawn) | 99 | 13 | 9.7* | 76 | 26
CC(C)(C)OC(=O)N1CC=C2C(C#N)=C(N)C(C#N)(C#N)C(c3cccs3)C2C1 (stereo not drawn) | 77 | 81 | 23* | 90 | 78
Cc1ccc2ccc(C(Nc3ccccn3)c3ccccc3)c(O)c2n1 (stereo not drawn) | 81 | 60 | 28* | 75 | 63
CCC1C(=O)N(C)CCc2ccccc21 (stereo not drawn) | x | 90 | x | x | 89
O=C(Oc1cccc2cccnc12)c1cccc(N2C(=O)C3C4CCC(C4)C3C2=O)c1 (stereo not drawn) | x | 4.5* | x | x | 2.1*
O=C(Sc1nnnn1C1CCCCC1)c1cccs1 | 106 | 103 | 35* | x | 110
Cc1ccccc1Nc1nc(N)nc(CN(C)Cc2ccccc2Cl)n1 | x | 77 | x | x | 71
SMILES | HUVEC inhibit | HCT116 bCat-KO | H69AR inhibit | Fibroblast inh | HCT116 PTEN-null
CC(=O)Nc1ccccc1N(C)S(=O)(=O)c1ccc(C)cc1 | 80 | 54 | 37* | 101 | 48
CC(=O)c1ccccc1C(=O)NCc1cccnc1 | x | 99 | x | x | 104
CCSc1nnc(NC(=O)NC(CC)(C(F)(F)F)C(F)(F)F)s1 | 45 | 26 | 14* | 63 | 29
O=C1c2ccccc2-c2onc3ccc(NCc4ccco4)c1c23 | 54 | 54 | 34* | 87 | 50
O=C(Nc1ccc(-c2nc3ccccc3o2)c(O)c1)c1cc(-n2cnnc2)ccc1Cl | 95 | 82 | 21* | 99 | 61
Cc1cc(C)cc(NC(=O)CN2CCCN(S(=O)(=O)c3ccc(Br)s3)CC2)c1 | 66 | 53 | 53 | 87 | 58
Cc1ccc(S(=O)(=O)N2CCOCC2)cc1N/N=C(\C#N)c1nc2ccccc2[nH]1 | x | 57 | x | x | 53
Cn1c(N)c(C(=O)COC(=O)CNS(=O)(=O)c2ccc(Cl)c(Cl)c2)c(=O)n(C)c1=O | x | 93 | x | x | 89
